Results from different studies.
Lines come from different studies, so protocols differ.
DPP9: Dipeptidyl peptidase 9 (DPP9, Homo sapiens, UniProt Q86TI2)
Genome polyprotein protease: Genome polyprotein, protease (ZIKV, UniProt A0A024B7W1)
Cacna1b: Voltage-dependent N-type calcium channel subunit alpha-1B (Cacna1b, Rattus norvegicus, UniProt Q02294)
CTSB: Cathepsin B (CTSB, Homo sapiens, UniProt P07858)
CCR2: C-C chemokine receptor type 2 (CCR2, Homo sapiens, UniProt P41597)

CN(C)C(=O)COC(=O)Cc1ccc(OC(=O)c2ccc(NC(=N)N)cc2)cc1  inhibition (DPP9; enzyme activity; inhibitor; 10 µM): 18%
C#Cc1n[nH]c2c(-c3cn([C@@H](C)c4ccccc4)c(=O)[nH]c3=O)cc(F)cc12  inhibition (Dual specificity protein kinase CLK3 (CLK3, Homo sapiens, UniProt P49761); enzyme activity; inhibitor; 0.1 µM): -0.8%
Oc1cc(O)c2c(c1)O[C@H](c1cc(O)c(O)c(O)c1)[C@H](O)C2  inhibition (Genome polyprotein protease; enzyme activity; inhibitor; FRET; 100 µM; pH 7): 7%
O=c1c(O)c(-c2ccc(O)c(O)c2)oc2cc(O)cc(O)c12  inhibition (Genome polyprotein protease; enzyme activity; inhibitor; 200 µM; pH 8.5): 100%
O=C(O)c1cc(O)c(O)c(O)c1  inhibition (Genome polyprotein protease; enzyme activity; inhibitor; FRET; 100 µM; pH 7): 15%
C#Cc1n[nH]c2c(-c3cn([C@@H](C)c4ccccn4)c(=O)[nH]c3=O)cc(F)cc12  inhibition (Cyclin-dependent kinase 8, with cyclin C (CDK8, Homo sapiens, UniProt P49336); enzyme activity; inhibitor; 0.1 µM): -1.7%
C[C@H](C(=O)N[C@H]1COc2ccccc2[C@@H]1S(C)(=O)=O)c1ccc(F)cc1  inhibition (Cacna1b; cell-free assay; 10 µM): 11%
N=C(N)c1ccc2cc(OC(=O)c3ccc(N=C(N)N)cc3)ccc2c1  inhibition (CTSB; enzyme activity; inhibitor; 10 µM): 48%
Cn1c(=O)c2c(ncn2C)n(C)c1=O  inhibition (Genome polyprotein protease; enzyme activity; inhibitor; FRET; 100 µM; pH 7): 6%
CC(C)N1CCC[C@H]1CNC(=O)c1cn(C2CCCC2)c(=O)c2c1c1ccccc1n2C  inhibition (Cacna1b; ligand displacement; radioligand; 10 µM): 2%
O=c1c(O)c(-c2ccc(O)c(O)c2)oc2cc(O)cc(O)c12  inhibition (Genome polyprotein protease; enzyme activity; inhibitor; FRET; 100 µM; pH 7): 37%
Cn1cc(-c2cccc(N3CCc4c(sc5c4CC(C)(C)C5)C3=O)c2CO)cc(Nc2ccncn2)c1=O  inhibition (MAP kinase-activated protein kinase 3 (MAPKAPK3, Homo sapiens, UniProt Q16644); enzyme activity; inhibitor; 1 µM): 4%
CCOC(=O)c1ccc(OC(=O)CCCCCNC(=N)N)cc1  inhibition (DPP9; enzyme activity; inhibitor; 10 µM): 14%
COc1cc(Nc2ncc(F)c(Nc3ccc4c(n3)NC(=O)C(C)(C)O4)n2)cc(OC)c1OC  inhibition (SNF-related serine/threonine-protein kinase (SNRK, Homo sapiens, UniProt Q9NRH2); binding; 10 µM): 7%
CCCCCCCCCCCC(=O)OC[C@@H](COP(=O)(O)OCCNC(=O)c1ccc(Cn2c(=O)[nH]c3c(N)nc(OCCOC)nc32)cc1)OC(=O)CCCCCCCCCCC  inhibition (Alpha-1A adrenergic receptor (Adra1a, Rattus norvegicus, UniProt P43140); ligand displacement; radioligand; 10 µM): -11%
CC(C)C[C@H](NC(=O)[C@H](Cc1ccccc1)NC(=O)c1cnccn1)B(O)O  inhibition (Suppressor of tumorigenicity 14 protein (ST14, Homo sapiens, UniProt Q9Y5Y6); cell-free assay; inhibitor; 33 µM): 51.5%
O=C(Nc1cccnn1)N1CCN([C@@H]2CCOc3cc(C(F)(F)F)ccc32)CC1  inhibition (CCR2; cell-free assay; 20 µM): -9%
O=C1N=C(N2CCCCN2)S/C1=C\c1ccc(F)cc1O  inhibition (5-hydroxytryptamine receptor 6 (HTR6, Homo sapiens, UniProt P50406); ligand displacement; radioligand; 10 µM): < 10%
C[C@@H]1O[C@@H](O[C@H]2[C@H](Oc3cc(O)c4c(c3)O[C@H](c3ccc(O)cc3)CC4=O)O[C@H](CO)[C@@H](O)[C@@H]2O)[C@H](O)[C@H](O)[C@H]1O  inhibition (Genome polyprotein protease; enzyme activity; inhibitor; FRET; 100 µM; pH 7): 12.5%
Cn1c(=O)c2ncnnc2n(C)c1=O  inhibition (Ubiquitin carboxyl-terminal hydrolase 14 (USP14, Homo sapiens, UniProt P54578); enzyme activity; inhibitor; 17 µM): 96%
N#Cc1ccc(NCCNCC(=O)N2N=CCC2C#N)nc1 (stereo not drawn)  inhibition (DPP9; enzyme activity; inhibitor; 0.1 µM): 0%
Cc1ncc(C)n2nc(/C=C/c3nc(N4CCCC4)cc(N4CCOCC4)n3)nc12  inhibition (CCR2; cell-free assay; 10 µM): 10%
CC(C)C[C@H](NC(=O)[C@H]1O[C@@H]1C(=O)O)C(=O)NCCCCN=C(N)N  inhibition (CTSB; enzyme activity; inhibitor; 5 nM): 77%
CCN(CC)CCCC[C@H](NC(=O)[C@H](CC(C)C)NC(=O)[C@H](C)NC(=O)[C@H](Cc1ccccc1)NC(=O)c1ccc(C(C)(C)C)cc1)C(=O)N[C@@H](CO)C(=O)OC  inhibition (C-X-C chemokine receptor type 2 (CXCR2, Homo sapiens, UniProt P25025); ligand displacement; radioligand; 10 µM): -12%
